This is an account of results in ChEMBL document CHEMBL4043301, “Tetrahydroquinoline Ring as a Versatile Bioisostere of Tetralin for Melatonin Receptor Ligands” (J Med Chem, 2018).

Each structure is given as a SMILES string. Bounds are passed on as bounds.

The species named for one test is Homo sapiens. In words: Selectivity ratio of Ki for human MT1 receptor to Ki for human MT2 receptor.
For test [1], the target named is T1, Melatonin receptor type 1A (Homo sapiens, UniProt P48039). The experiment in a line: Intrinsic activity at human MT1 receptor expressed in CHO cell membranes after 1 hr by [35S]GTPgammaS binding assay. Format: functional. An outline of the steps:
(§1)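 CHO-MT1 or MT2 membranes (20 µg/mL) were incubated with drug and 0.2 nM [35S]GTPγS for 1 h at room temperature. Buffer was 20 mM HEPES pH 7.4, 100 mM NaCl, 3 µM GDP, 3 mM MgCl2, 20 µg/mL saponin. Nonspecific binding was set with 10 µM GTPγS, followed by filtration. Seven concentrations in duplicate gave Emax, relative to 1 µM melatonin. Emax is the arithmetic mean ± SEM of ≥2 experiments.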
Background: GTPγS resists hydrolysis and so accumulates on activated G proteins.

In test [2] the target is T2, Melatonin receptor type 1B (Homo sapiens) (UniProt P49286).
T2 sequence (whole entry): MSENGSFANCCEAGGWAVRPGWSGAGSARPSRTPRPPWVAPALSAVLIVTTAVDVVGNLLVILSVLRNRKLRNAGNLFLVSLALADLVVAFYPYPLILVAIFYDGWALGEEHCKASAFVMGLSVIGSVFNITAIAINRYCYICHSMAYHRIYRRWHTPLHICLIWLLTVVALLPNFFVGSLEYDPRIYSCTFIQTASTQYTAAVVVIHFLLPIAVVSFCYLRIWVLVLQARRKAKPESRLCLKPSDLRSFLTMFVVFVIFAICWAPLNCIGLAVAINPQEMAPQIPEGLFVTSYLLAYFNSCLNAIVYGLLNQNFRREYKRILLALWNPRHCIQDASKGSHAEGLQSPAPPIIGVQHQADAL
In words: (§2) Intrinsic activity at human MT2 receptor expressed in CHO cell membranes after 1 hr by [35S]GTPgammaS binding assay. Format: functional. An outline of the steps: as §1

In test [3] the target is T1, Melatonin receptor type 1A. In words: Displacement of 2-[125I]-Iodomelatonin from human MT1 receptor expressed in CHO cell membranes after 120 mins by filter binding method. Summed up: (§3)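 Membranes from CHO cells stably expressing human MT1 or MT2 were incubated with 20 pM 2-[125I]-iodomelatonin and test drug in 50 mM Tris-HCl pH 7.4, 5 mM MgCl2, for 120 min at 37 °C. Nonspecific binding was set with 1 µM melatonin. Filtration onto PEI-soaked GF/B filters. Seven concentrations in duplicate gave IC50, converted to Ki by Cheng-Prusoff. Ki is the geometric mean of ≥2 experiments.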

For test [4], the target named is T3, Melatonin receptor type 1B (Homo sapiens, UniProt P49286).
T3 sequence (P49286 whole entry): T2 sequence (whole entry)
In words: Displacement of 2-[125I]-Iodomelatonin from human MT2 receptor expressed in CHO cell membranes after 120 mins by filter binding method. An outline of the steps: as §3

Test [5] concerns the target T3, Melatonin receptor type 1B. The test is described as §2. Format: functional. An outline of the steps: as §1

T1 sequence (P48039 whole entry): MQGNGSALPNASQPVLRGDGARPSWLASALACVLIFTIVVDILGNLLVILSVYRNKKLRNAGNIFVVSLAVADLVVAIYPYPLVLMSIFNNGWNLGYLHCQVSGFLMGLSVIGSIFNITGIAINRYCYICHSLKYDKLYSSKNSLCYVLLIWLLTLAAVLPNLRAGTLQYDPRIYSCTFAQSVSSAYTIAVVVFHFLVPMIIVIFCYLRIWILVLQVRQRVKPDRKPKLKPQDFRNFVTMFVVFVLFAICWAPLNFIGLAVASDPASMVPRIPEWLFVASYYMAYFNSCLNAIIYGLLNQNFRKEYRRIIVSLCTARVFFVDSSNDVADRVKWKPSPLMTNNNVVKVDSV

A word on the Emax: it is the size of the effect at its maximum, as opposed to the concentration needed. On to `CC(=O)NCC1Cc2ccccc2N(c2ccccc2)C1` (racemic) [listing 1 of 2 here], for which the Ratio Ki in the test filed under Homo sapiens worked out at 10. Besides, the Emax in test [1] stood at 27%; in test [2] it was 10%.
What is called Ki is the dissociation constant of the complex between target and ligand, obtained from inhibition or displacement. Low readings indicate higher affinity, high ones lower affinity. `CCC(=O)NC[C@@H]1CCc2ccccc2[C@@H]1c1ccccc1` (racemic): the Ki in test [3] was 3.5 nM; in test [4] it was 0.22 nM. Further, the Ratio Ki in the test listed under Homo sapiens worked out at 16. Further, the Emax in test [1] came to 56%; in test [2], 75%.
`CC(=O)NCC1CNc2ccccc2C1` (racemic): the Ki in test [3] stood at 430 nM; in test [4], 110 nM. Further, the Ratio Ki in the test listed under Homo sapiens was found to be 3.9.
By EC50 is commonly meant the concentration that produces a half-maximal response. Lower therefore signals an effect from little substance. Regarding `CC(=O)NCC1Cc2ccccc2N(CCc2ccccc2)C1` (racemic), the Ki in test [3] is 246 nM; in test [4], 47 nM. Further, in the test listed under Homo sapiens, the Ratio Ki was found to be 5.2. This molecule yielded an Emax in test [2] of 47%. Besides, the EC50 in test [5] was determined as 80 nM.
For `CCN1CC(CNC(C)=O)Cc2ccccc21` (racemic), the Ki is 20 nM in test [3] and 1 nM in test [4]. For the same molecule, in the test filed under Homo sapiens, the Ratio Ki came out at 20. Moreover, the EC50 in test [1] is more than 10000 nM; in test [5], 7 nM. Also, the maximum response (Emax) in test [2] amounted to 59%.
`CC(=O)NCC1Cc2ccccc2N(Cc2ccccc2)C1` (racemic): the Ki was determined as 59 nM in test [3] and 1 nM in test [4]. The Ratio Ki in the test listed under Homo sapiens came to 59. Further, the Emax in test [2] was 28%. The same molecule displayed an EC50 in test [5] of 3 nM.
For `CC(=O)NCC1Cc2ccccc2N(c2ccccc2)C1` (stereo in doubt; (+)-15e) [listing 1 of 2 here], the Emax in test [1] stood at 25%; in test [2] it was 5%.
With `CC(=O)NCC1Cc2ccccc2N(c2ccccc2)C1` (single isomer, unassigned; (-)) [listing 1 of 2 here], the Ki in test [3] was 3.02 nM; in test [4], 1.38 nM.
In the case of `CC(=O)NCC1Cc2ccccc2N(c2ccccc2)C1` (single isomer, unassigned; (-)) [listing 2 of 2 here], the Emax came to 30% in test [1] and 29% in test [2].
On to `CCC(=O)NC[C@@H]1CN(C)c2ccccc2[C@@H]1c1ccccc1` (racemic), for which the Ki in test [3] was determined as 3.4 nM; in test [4], 0.48 nM. In addition, the Ratio Ki in the test listed under Homo sapiens was found to be 7.1. The Emax in test [1] worked out at 82%; in test [2] it was 75%.
As to `CC(=O)NCC1Cc2ccccc2N(C)C1` (racemic), the Ki in test [3] was determined as 83 nM; in test [4], 15 nM. For the same molecule, the Ratio Ki in the test filed under Homo sapiens came out at 5.5. In addition, the EC50 was more than 10000 nM in test [1] and 10 nM in test [5]. In test [2], this molecule registered an Emax of 32%.
Turning to `CCC(=O)NC[C@@H]1CCc2ccccc2[C@H]1c1ccccc1` (racemic), the Ki in test [3] was found to be 62 nM; in test [4] it was 0.23 nM. Moreover, the Ratio Ki in the test listed under Homo sapiens worked out at 270. Moreover, the values for the maximum response (Emax) in test [1] and in test [2] were 61% and 78%, respectively.
Take `CCC(=O)NC1Cc2ccccc2N(c2ccccc2)C1` (racemic): the values for the Ki in test [3] and in test [4] were 22 nM and 2 nM, respectively. The Ratio Ki in the test listed under Homo sapiens turned out to be 11. Moreover, the concentration for a half-maximal effect (EC50) came to 20 nM in test [1] and 1 nM in test [5]. For the same molecule, the Emax in test [1] was 29%; in test [2], 41%.
Regarding `CC(=O)NCC1Cc2ccccc2N(c2ccccc2)C1` (racemic) [listing 2 of 2 here], the Ki in test [3] lay in the range of 2.4 to 3 nM; in test [4] it was 0.3 to 1.2 nM. Further, the EC50 in test [1] and in test [5] was more than 10000 nM in each case.
For the molecule `CC(=O)NCC1Cc2ccccc2N(c2ccccc2)C1` (stereo in doubt; (+)-15e) [listing 2 of 2 here], the values for the Ki in test [3] and in test [4] were 1.58 nM and 0.78 nM, respectively.
In the case of `CCC(=O)NC1Cc2ccccc2N(Cc2ccccc2)C1` (racemic), the Ki in test [3] was 892 nM; in test [4], 6 nM. Besides, the Ratio Ki in the test filed under Homo sapiens came out at 149. This molecule also gave a concentration giving a half-maximal response (EC50) in test [5] of more than 10000 nM.
Regarding `CCC(=O)NCC1=C(c2ccccc2)c2ccccc2CC1`, the Ki in test [3] was 28 nM; in test [4], 3.8 nM. Further, the Ratio Ki in the test listed under Homo sapiens amounted to 7.4. Moreover, the Emax in test [1] stood at 16%; in test [2] it was 30%.
